The record followed here is ChEMBL document CHEMBL3734706, “Syntheses and biological evaluation of C-3'-N-acyl modified taxane analogues from 1-deoxybaccatin-VI” (Eur J Med Chem, 2015).

Each structure is given as a SMILES string.

The nature of test [1]: Cytotoxicity against human H460 cells incubated for 48 hrs by CCK-8 assay. The following applies: NCI-H460, 48 h. Format: functional, cell-based. In a few lines: (§1)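 Growing human tumour cells exposed to compounds for 48 h; viability read by CCK-8; IC50 determined.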
The subject of test [2] is MDA-MB-231. The test can be described thus: Cytotoxicity against human MDA-MB-231 cells incubated for 72 hrs by MTT assay. Format: functional, cell-based. The following applies: MDA-MB-231, 72 h. In outline:
(§2)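 Exponentially growing human tumour cells exposed 72 h to compounds formulated in DMSO; survival read by MTT; dose–response curves over 0.001–100 μM; IC50 taken from curves.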
Background: Tetrazolium assays rely on reduction of a dye to a coloured formazan, in cell work by metabolically active cells.

The subject of test [3] is HepG2. The test can be described thus: Cytotoxicity against human HepG2 cells incubated for 48 hrs by CCK-8 assay. Format: functional, cell-based. The following applies: HepG2, 48 h. In a few lines:
as §1

Test [4] can be described thus: Cytotoxicity against human PC3 cells incubated for 72 hrs by MTT assay. The format is functional, cell-based. The following applies: PC-3, 72 h. In outline:
as §2

Test [5] is described as follows: Cytotoxicity against human PC3 cells assessed as inhibition of cell survival upto 100 uM incubated for 72 hrs by MTT assay relative to control. The format is functional, PC-3. In outline: as §2
The test system of test [6] is MDA-MB-231. The test can be described thus: Cytotoxicity against human MDA-MB-231 cells assessed as inhibition of cell survival upto 100 uM incubated for 72 hrs by MTT assay relative to control. Format: functional. In a few lines: as §2
For test [7], the system named is A549. As to the kind of experiment: Cytotoxicity against human A549 cells. Format: functional, cell-based.
Test [8] is described as follows: Cytotoxicity against human HCT116 cells assessed as decrease in cell protein incubated for 48 hrs. Format: functional, cell-based. The note with it: HCT-116, 48 h.

`COc1ccc(C(=O)N[C@@H](c2ccccc2)[C@@H](O)C(=O)O[C@H]2CC3[C@@H](OC(=O)c4ccccc4)[C@@H]4[C@]5(OC(C)=O)CO[C@@H]5C[C@H](O)[C@@]4(C)[C@@H](O)[C@H](O)C(=C2C)C3(C)C)cc1` (stereo not given in full): the IC50 is 199 nM in test [1], < 1 nM in test [2], 567 nM in test [3] and 10 nM in test [4]. Moreover, the “inhibition (INH)” value in test [5] and in test [6] was 90% in each case.

Turning to `CC(=O)O[C@@]12CO[C@@H]1C[C@H](O)[C@]1(C)[C@@H]2[C@H](OC(=O)c2ccccc2)C2C[C@H](OC(=O)[C@H](O)[C@@H](NC(=O)c3cccs3)c3ccccc3)C(C)=C([C@@H](O)[C@@H]1O)C2(C)C` (stereo not given in full), the 50% inhibitory concentration (IC50) was 1260 nM in test [2] and 1630 nM in test [4]. Besides, the “inhibition (INH)” value in test [5] and in test [6] was 90% each time.

In the case of `CCCCCC(=O)N[C@@H](c1ccccc1)[C@@H](O)C(=O)O[C@H]1CC2[C@@H](OC(=O)c3ccccc3)[C@@H]3[C@]4(OC(C)=O)CO[C@@H]4C[C@H](O)[C@@]3(C)[C@H]3OC(C)(C)O[C@@H]3C(=C1C)C2(C)C` (stereo not given in full), the values for the IC50 in test [2] and in test [4] were 10 nM and 210 nM, respectively.

Turning to `CC(=O)O[C@@]12CO[C@@H]1C[C@H](O)[C@]1(C)[C@@H]2[C@H](OC(=O)c2ccccc2)C2C[C@H](OC(=O)[C@H](O)[C@@H](NC(=O)c3ccco3)c3ccccc3)C(C)=C([C@@H](O)[C@@H]1O)C2(C)C` (stereo not given in full), the IC50 in test [1] is 289 nM; in test [2], < 1 nM; in test [3] it was 2020 nM; in test [4], 4 nM. The “inhibition (INH)” value in test [5] and in test [6] was 90% throughout.

For the compound `CC(=O)O[C@@]12CO[C@@H]1C[C@H](O)[C@]1(C)[C@@H]2[C@H](OC(=O)c2ccccc2)C2C[C@H](OC(=O)[C@H](O)[C@@H](NC(=O)c3ccc(CCl)cc3)c3ccccc3)C(C)=C([C@@H](O)[C@@H]1O)C2(C)C` (stereo not given in full), the values for the IC50 in test [2] and in test [4] were 30 nM and 90 nM, respectively. For the same compound, the “inhibition (INH)” value in test [5] and in test [6] was 90% in each case.

On to `CC(=O)O[C@@]12CO[C@@H]1C[C@H](O)[C@]1(C)[C@@H]2[C@H](OC(=O)c2ccccc2)C2C[C@H](OC(=O)[C@H](O)[C@@H](NC(=O)c3ccc(F)cc3)c3ccccc3)C(C)=C([C@@H](O)[C@@H]1O)C2(C)C` (stereo not given in full), for which the IC50 was < 1 nM in test [2] and 20 nM in test [4]. Besides, the “inhibition (INH)” value in test [5] and in test [6] was 90% each time.

In turn, `CC(=O)O[C@H]1C(=O)[C@]2(C)[C@@H](OC(C)=O)C[C@H]3OC[C@@]3(OC(C)=O)[C@H]2[C@H](OC(=O)c2ccccc2)C2C[C@H](OC(=O)[C@H](O)[C@@H](NC(=O)c3ccccc3)c3ccccc3)C(C)=C1C2(C)C` (stereo not given in full) displayed a 50% inhibitory concentration (IC50) in test [7] of 62 nM.

Regarding `CCCCCC(=O)N[C@@H](c1ccccc1)[C@@H](O)C(=O)O[C@H]1CC2[C@@H](OC(=O)c3ccccc3)[C@@H]3[C@]4(OC(C)=O)CO[C@@H]4C[C@H](O)[C@@]3(C)[C@@H](O)[C@H](O)C(=C1C)C2(C)C` (stereo not given in full), the 50% inhibitory concentration (IC50) in test [2] was < 1 nM; in test [4] it was 10 nM. For the same compound, the “inhibition (INH)” value in test [5] and in test [6] was 40% each time.

Regarding `CC(=O)O[C@@]12CO[C@@H]1C[C@H](O)[C@]1(C)[C@@H]2[C@H](OC(=O)c2ccccc2)C2C[C@H](OC(=O)[C@H](O)[C@@H](NC(=O)c3cc4ccccc4o3)c3ccccc3)C(C)=C([C@@H](O)[C@@H]1O)C2(C)C` (stereo not given in full), the figures for the IC50 in test [2] and in test [4] were 20 nM and 70 nM, respectively. Moreover, the “inhibition (INH)” value in test [5] and in test [6] was 90% each time.

For the compound `CC(=O)OC1[C@H](OC(C)=O)C2=C(C)[C@@H](OC(=O)[C@H](O)[C@@H](NC(=O)c3ccccc3)c3ccccc3)CC([C@@H](OC(=O)c3ccccc3)[C@@H]3[C@]4(OC(C)=O)CO[C@@H]4C[C@H](OC(C)=O)[C@@]13C)C2(C)C` (stereo not given in full), the IC50 in test [8] turned out to be 31.5 nM.

For `CCCCCC(=O)N[C@@H](c1ccccc1)[C@@H](O)C(=O)O[C@H]1CC2[C@@H](OC(=O)c3ccccc3)[C@@H]3[C@]4(OC(C)=O)CO[C@@H]4C[C@H](OC(C)=O)[C@@]3(C)C(=O)[C@H](OC(C)=O)C(=C1C)C2(C)C` (stereo not given in full), the concentration for half-maximal inhibition (IC50) in test [2] came to 270 nM; in test [4], 330 nM.

Regarding `CC(=O)O[C@H]1C(=O)[C@@]2(C)[C@H]([C@H](OC(=O)c3ccccc3)[C@]3(O)C[C@H](OC(=O)[C@H](O)[C@@H](NC(=O)c4ccccc4)c4ccccc4)C(C)=C1C3(C)C)[C@]1(OC(C)=O)CO[C@@H]1C[C@@H]2O` [PACLITAXEL], the IC50 in test [1] is 4290 nM; in test [8], 2.8 nM; in test [2] it was < 1 nM; in test [3] it was 1220 nM; in test [4], < 1 nM. Besides, the “inhibition (INH)” value in test [5] and in test [6] was 40% each time.

What is called IC50 is the concentration at which inhibition is half-maximal.
